High-throughput results deposited in PubChem by several laboratories.
Rows were chosen to be rich in hits. Some 4.6% of all compounds tested hit in one or more screens of this group.
UCH37 inh: blocks the human deubiquitinase UCH37. Q9Y5K5. inhibition, % (test concentration not listed). 330,000 compounds, 0.33% hits. AID 588478. purified proteasome/UCH37, Ub-AMC cleavage fluorescence;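 active means mean inhibition over replicate wells above about 20%, limit read from the data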;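 further: 0% = compound-free wells with enzyme and 100% = wells lacking proteasome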
Target sequence (Q9Y5K5 whole entry, looked up): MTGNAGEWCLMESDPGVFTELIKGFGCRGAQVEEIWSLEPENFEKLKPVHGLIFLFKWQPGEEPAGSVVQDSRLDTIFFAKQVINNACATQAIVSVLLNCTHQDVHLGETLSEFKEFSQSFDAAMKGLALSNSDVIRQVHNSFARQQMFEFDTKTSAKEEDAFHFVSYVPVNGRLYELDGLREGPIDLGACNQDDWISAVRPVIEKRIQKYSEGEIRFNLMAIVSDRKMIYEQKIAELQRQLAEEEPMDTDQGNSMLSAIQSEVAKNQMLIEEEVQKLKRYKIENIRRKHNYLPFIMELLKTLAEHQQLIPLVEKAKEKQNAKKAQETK
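Material: human UCH37 enzyme supplied as purified proteasome complex. Measure: % inhibition of Ub-AMC cleavage fluorescence. Medium: pH 7.4 Tris-HCl (50 mM) with ovalbumin, ATP-MgCl2, DTT. Times: 30 min preincubation with enzyme, 25 min cleavage at room temperature. Detection: AMC fluorescence intensity at 355/460 nm.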
ALR H2O2 inh: inhibitors of human sulfhydryl oxidase ALR; P55789; inhibition, % (concentration not given with the values); purified ALR, DTT oxidation, H2O2 HRP-luminol luminescence; 290,000 compounds, 3.8% hits;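 active means mean replicate inhibition above about 79%, with every replicate also reaching it, limit read from the data; inconclusive means only one of the two criteria met; inactive means mean below limit and not every replicate reaching it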
Rtt109 Vps75: inhibitors of Candida albicans Rtt109/Vps75 histone acetyltransferase. Q5AAJ8. purified Rtt109/Vps75, ThioGlo CoA-SH fluorescence, 4 h. inhibition, % at 34.9 µM. 330,000 compounds, 0.16% hits. AID 540336;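 active means inhibition of at least 50% in every replicate; inconclusive means best replicate reaches 50% inhibition but some replicates fall short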
Target sequence (Q5AAJ8 whole entry, looked up): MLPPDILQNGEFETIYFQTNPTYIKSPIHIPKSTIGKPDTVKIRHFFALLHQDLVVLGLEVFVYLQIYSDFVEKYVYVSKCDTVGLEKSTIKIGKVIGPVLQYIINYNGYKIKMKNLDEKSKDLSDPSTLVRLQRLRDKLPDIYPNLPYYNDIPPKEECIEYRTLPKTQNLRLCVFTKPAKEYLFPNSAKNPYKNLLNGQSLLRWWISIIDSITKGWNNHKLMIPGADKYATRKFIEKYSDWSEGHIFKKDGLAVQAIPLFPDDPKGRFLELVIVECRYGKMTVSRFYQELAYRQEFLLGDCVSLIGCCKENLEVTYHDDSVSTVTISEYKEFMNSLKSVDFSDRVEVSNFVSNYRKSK
M18AAP inhibitor: blocks P. falciparum M18 aspartyl aminopeptidase; recombinant PfM18AAP, H-Glu-NHMec fluorogenic cleavage; inhibition, % at 7.35 µM; 290,000 compounds, 1.2% hits; AID 1822;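 active means inhibition above the campaign mean inhibition over all tested compounds plus 3 SD, cut at about 28% in these data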;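 further: 0% = plate median of test compound wells and 100% = 2 mM ZnCl2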
HDAC3 inhib: inhibitors of human histone deacetylase 3; recombinant HDAC3, fluorogenic peptide/trypsin coupled, fluorescence; O15379; 320,000 compounds, 0.15% hits; inhibition, % at 8.3 µM; AID 2718; in the data active means inhibition above about 26%, passing the limit was not always enough; inconclusive means no clear call, values can overlap the other calls
FAS TE block: blocks the thioesterase domain of human fatty acid synthase | recombinant FAS-TE, OMFH fluorogenic substrate, fluorescence endpoint | inhibition, % at 15 µM | 360,000 compounds, 0.67% hits;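 active means compounds whose normalised, plate-corrected inhibition of enzyme fluorescence in the single-dose primary screen is 50% or more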;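 further: 0% = DMSO with enzyme and 100% = substrate without enzyme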
Numbers without * were called inactive; i = inactive; ? = inconclusive; · = no result given; ! = not confirmed by another sample.

SMILES	UCH37 inh	ALR H2O2 inh	Rtt109 Vps75	M18AAP inhibitor	HDAC3 inhib	FAS TE block
CCC(C)[C@H](NC(=O)NCCC1=CCCCC1)C(=O)OC (some centres undefined)	25.0*	-17.8	-8.4	2.7	0.1	-0.9
O=[N+]([O-])c1ccc(CNc2cccc(Cl)c2)s1	2.8	-11.6	-4.4	-7.0	6.7	3.3
CN(C)c1ccc(NS(=O)(=O)c2ccc(Cl)cc2)cc1	4.9	·	2.7	13.5	4.1	13.8
C[C@]12C(=O)N(c3cccc(Cl)c3)C(=O)N1[C@H]1c3ccccc3OC[C@@H]1[C@H]2c1ccccc1	0.0	0.3	-2.9	-12.9	1.5	75.8*
CC1=NN(C(N)=S)C(=O)C1N=Nc1cccc(Cl)c1 (centres undefined)	7.6	90.2*	2.2	8.5	3.6	-2.6
N#C/C(=C/Nc1ccccc1)c1ccsc1	2.4	88.9*	5.1	-1.9	-1.9	7.8
O=C(NCCN1CCN(c2cccc(Cl)c2)CC1)C1CCCN(S(=O)(=O)c2cnc[nH]2)C1 (centres undefined)	2.4	95.8*	-6.6	1.6	2.3	-19.6
C=CC[C@@H](CC(=O)N[C@@H](CO)Cc1ccccc1)C(=O)N[C@H](COC(=O)[C@@H](CC=C)CC(=O)OC(C)(C)C)Cc1c[nH]c2ccccc12	0.8	-2.6	-3.4	·	36.6*	3.9
COc1ccc2nc(S(=O)Cc3ncc(C)c(OC)c3C)[nH]c2c1 (centres undefined)	2.2	97.6*	19.4	-1.9	7.2	·
O=C(NCc1ccc(Cl)cc1)c1ccccc1CCc1ccccc1	4.2	2.8	52.0*	-9.0	8.5	19.9
COC(=O)C(C(=O)OC)C(CC(=O)c1ccc(C)cc1)c1cc(OC)c(OC)c(OC)c1 (centres undefined)	3.0	97.4*	0.8	1.6	-3.7	-2.5
Oc1cccc(C=NNc2nncc(-c3ccccc3)n2)c1	4.4	·	·	·	·	·
CCN(CC)S(=O)(=O)c1ccc(NN=Cc2ccc(O)cc2)nc1	-11.7	·	·	·	·	·
CCc1c(O)nc(SCC(=O)Nc2ccccc2C)[nH]c1=O	6.8	99.1*	3.8	-7.4	-1.1	-8.7
Cn1cccc1CC(=O)NNC(=S)NC(=O)c1ccc(F)cc1	-1.1	94.8*	0.2	25.6	3.9	-3.6
Cc1oc(-c2ccccc2Cl)nc1CS(=O)CC(=O)N1CCN(c2ccccc2)CC1 (centres undefined)	-0.1	99.4*	-8.9	4.8	-2.0	-1.4
CC(=NNC(=O)c1ccncc1)C12CC3CC(CC(C3)C1)C2	-1.4	·	·	·	·	·
CCOc1cc(/C=N/NC(=O)CSc2cccc3cccnc23)ccc1O	·	99.3*	0.2	9.5	2.9	0.2
Fc1ccc(C2CC(c3ccco3)=NN2c2ccccc2)cc1 (centres undefined)	i	61.2	-15.5	7.3	-1.6	25.4
CCN(CC)S(=O)(=O)c1ccc(N/N=C/c2ccc(O)cc2)nc1	·	99.4*	-1.9	1.4	6.3	5.6
O=C(NCCCO)/C(=C/c1ccc(-c2cccc([N+](=O)[O-])c2)o1)NC(=O)c1ccccc1	21.7*	·	3.2	2.0	3.8	5.3
COc1cccc(OC)c1C(=O)Nc1nc2ccc([N+](=O)[O-])cc2s1	21.2*	0.1	-0.1	-2.0	6.6	-10.8
COCc1c(C(=O)NN=Cc2c[nH]c3ccccc23)nnn1-c1nonc1N	-27.0	·	·	·	·	·
CC(=O)Nc1ccc(Nc2ccccc2)cc1	0.9	98.8*	-2.8	-0.2	-0.9	-2.5
COC(=O)c1cc(Br)c(=O)n(CCc2ccc(O)cc2)c1	-3.4	90.0*	-20.8	-3.8	-9.9	-2.8
SMILES	UCH37 inh	ALR H2O2 inh	Rtt109 Vps75	M18AAP inhibitor	HDAC3 inhib	FAS TE block
CC(C)C(=O)Nc1ccccc1C(=O)NN=Cc1ccc([N+](=O)[O-])cc1	6.6	·	·	·	·	·
Cc1nnc(SCC(=O)Nc2ccc(O)cc2)c2ccccc12	10.6	0.4	·	-0.2	0.9	-2.6
O=[N+]([O-])c1ccc(Cl)c(C=Nn2c(C3CCCCC3)n[nH]c2=S)c1	4.6	·	·	·	·	·
COc1cc(C=Nn2c(-c3cc(C)[nH]n3)n[nH]c2=S)cc(OC)c1OC	3.1	·	·	·	·	·
O=C(COc1ccc(Cl)cc1Cl)NNC(=S)NC(=O)c1ccco1	3.7	·	-0.7	3.3	12.2	4.0
CCCCc1ccc(-c2nc(N)n[nH]2)cc1	2.1	-0.3	-12.4	-0.4	-4.9	-5.1
CCOc1cc(C=NNc2nc(N3CCCC3)nc(N3CCCC3)n2)ccc1O	0.7	·	·	·	·	·
Cc1cc(C(=O)NN=Cc2cc(C(C)(C)C)ccc2O)n[nH]1	-13.7	·	·	·	·	·
N#Cc1ccc(S(=O)(=O)N2CCc3[nH]c4ccc(F)cc4c3C2)cc1	0.7	-3.1	53.6*	-3.1	·	13.3
COc1ccc(NC2CCCN(C(=O)c3ccc(C(C)=O)cc3)C2)cc1 (centres undefined)	1.0	98.0*	2.4	-1.3	2.5	-2.9
N#CCSCC(=O)Nc1ccc(Cl)cc1	5.3	98.5*	2.3	6.8	-5.2	-22.8
CC(=O)NN=C(C)c1ccc(NC(=O)c2csc(C)c2C)cc1	4.2	·	·	·	·	·
Cc1ccc(C(CSc2nccn2-c2ncc(C(F)(F)F)cc2Cl)=NO)cc1	0.5	·	·	·	·	·
O=C(Nc1ccc2c(c1)OCO2)N1CCN(c2ccccc2)CC1	7.2	58.5	·	-1.3	-5.0	-3.8
O=C1C2C(C(=O)N1N=Cc1cccc([N+](=O)[O-])c1)C1C=CC2C12CC2 (centres undefined)	4.1	·	·	·	·	·
COc1ccccc1NC(=O)CSc1nn2c(=O)c(C)nnc2s1	8.3	98.9*	-8.3	0.3	4.1	-5.0
COc1ccc(C(=O)N2CCCC(Nc3ccc(F)c(F)c3)C2)c(OC)n1 (centres undefined)	1.9	20.3	5.1	1.6	-6.9	-2.0
Cc1ccc(C(=O)N/C(=C\c2ccc(-c3ccc([N+](=O)[O-])cc3)o2)C(=O)NC2CCS(=O)(=O)C2)cc1 (centres undefined)	11.9	1.9	1.0	-1.0	-1.4	27.5
CN(C)c1ccc(NC(=O)CSc2nnc(C3CCCCC3)n2N)cc1	7.9	99.1*	1.2	16.4	-8.5	-0.2
COc1cc(C=NOCC(=O)Nc2cc(C)on2)ccc1OCc1ccccc1	-3.1	·	·	·	·	·
COC(=O)CSc1ccc(C#N)c(SCC(=O)OC)c1	2.2	98.9*	10.6	2.9	-11.3	1.2
CCOc1ccc(CCNC(=O)CS(=O)Cc2nc(-c3ccccc3C)oc2C)cc1OCC (centres undefined)	0.5	98.7*	-2.3	-3.5	-3.5	-1.3
Cc1ccnc(SCC(=O)c2cccs2)n1	0.8	24.5	9.8	4.7	2.4	-7.6
COC(=O)C1CCN(C(=O)CN2C(=O)NC(CCc3ccccc3)C2=O)CC1 (centres undefined)	-1.5	99.2*	-8.9	0.7	3.5	-3.6
CCOC(=O)C1(C)/C(=N/Nc2ccc(Cl)cc2)C(=O)C(=O)N1c1ccccc1 (centres undefined)	9.0	98.5*	3.0	15.5	12.6	1.7
SMILES	UCH37 inh	ALR H2O2 inh	Rtt109 Vps75	M18AAP inhibitor	HDAC3 inhib	FAS TE block
O=[N+]([O-])c1ccc(CNc2ccc(F)cc2)s1	5.8	98.7*	-13.0	-1.4	2.2	-4.7
COc1ccc(NN=C(C)C(=NO)C(=O)Nc2ccccc2)cc1	5.7	·	·	·	·	·
CC(CC(=O)Nc1ccc(C)c(Cl)c1)=NNC(=O)Cc1cnc(N)s1	-0.5	·	·	·	·	·
COc1ccc(CCNC(=O)CSc2c[nH]c3ccccc23)cc1OC	4.5	97.2*	-2.5	5.8	·	-4.7
CC1(C)Cc2nc3sc(C(=O)NCCCO)c(N)c3cc2CS1	-1.2	·	2.2	15.6	0.5	-3.6
COc1ccc(N2C(=O)N3[C@@H]4c5ccccc5OC[C@@H]4[C@@H](c4ccccc4)[C@@]3(C)C2=O)cc1	-0.1	2.5	-1.3	·	-3.7	32.0
